The nature of data set [1]: Oral bioavailability in Sprague-Dawley rat at 500 mg/kg. Conditions: in vivo; call rule not given here. It is filed as ADME, organism-based.
A further data set concerns the target Histamine H3 receptor (Homo sapiens, UniProt Q9Y5N1). Put plainly: Displacement of [3H]N-alpha-methylhistamine from human recombinant histamine H3 receptor expressed in SK-N-MC cells after 45 mins by competition binding analysis. Type of data set: cell-based.
Data set [2] is described as follows: AUC in Sprague-Dawley rat at 500 mg/kg, po. Type of data set: ADME, organism-based. Set-up: dose 500 mg/kg, route oral. Conditions: plasma.
A short description of data set [3]: Permeability from apical to basolateral side in human Caco cells. It is filed as ADME, cell-based. Conditions: Caco-2, read-out: permeability. (Passage across Caco-2 layers is used to estimate intestinal permeability.)
The nature of data set [4]: Binding affinity to dog histamine H4 receptor. Set-up: species or system Canis lupus familiaris.
Data set [5] in a line: Tmax in mouse liver at 5 mg/kg, po administered as single dose by LC-MS/MS analysis. It is filed as ADME, organism-based. Set-up: dose 5 mg/kg, route oral. The method, boiled down:
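Mice received one oral dose of 5 mg/kg. Brain, liver and kidneys were surgically removed from three mice per time point for up to 96 h after dosing. Tissue drug levels were measured by LC–MS/MS with a lower limit of quantitation of 1 ng/g. Tmax and t1/2 are reported as means.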

A short description of data set [6]: Fraction unbound in mouse plasma. Type of data set: ADME, cell-free.
A short description of data set [7]: Half life in Sprague-Dawley rat at 10 mg/kg, po. It is filed as ADME, organism-based. On the set-up: dose 10 mg/kg, route oral. The settings on record: in vivo.
Another data set concerns the target Histamine H4 receptor (Homo sapiens, UniProt Q9H3N8). Put plainly: Displacement of [3H]histamine from human recombinant histamine H4 receptor expressed in SK-N-MC cells after 45 mins by competition binding analysis. Type of data set: cell-based.
A short description of data set [8]: Ratio of drug level in liver to plasma in mouse at 5 mg/kg, po administered as single dose […] by LC-MS/MS analysis. Set-up: dose 5 mg/kg, route oral. Type of data set: ADME, organism-based.
A short description of data set [9]: Cmax in Balb/c mouse at 20 mg/kg, po. Type of data set: ADME, organism-based. On the set-up: dose 20 mg/kg, route oral. Conditions: in vivo.
Data set [10] is described as follows: Oral bioavailability in beagle dog at 10 mg/kg. It is filed as ADME, organism-based, Canis lupus familiaris. The settings on record: in vivo.
Data set [11] is described as follows: Tmax in Sprague-Dawley rat at 10 mg/kg, po. The settings on record: in vivo. It is filed as ADME, organism-based. Set-up: dose 10 mg/kg, route oral.
Data set [12] can be described thus: Half life in Balb/c mouse at 5 mg/kg, po. Set-up: dose 5 mg/kg, route oral. It is filed as ADME, organism-based. Conditions: in vivo.
Data set [13] is described as follows: Tmax in Sprague-Dawley rat at 50 mg/kg, po. Conditions: in vivo. It is filed as ADME, organism-based. Set-up: dose 50 mg/kg, route oral.
The nature of data set [14]: Oral bioavailability in Balb/c mouse at 20 mg/kg. It is filed as ADME, organism-based. Conditions: in vivo.
Data set [15] is described as follows: Half life in Sprague-Dawley rat at 200 mg/kg, po. Type of data set: ADME, organism-based. Set-up: dose 200 mg/kg, route oral. Conditions: in vivo.
In data set [16] the target is Voltage-gated inwardly rectifying potassium channel KCNH2 (Homo sapiens, UniProt Q12809). Put plainly: Inhibition of human ERG channel transfected in HEK293 cells assessed as K+ current at up to 10 uM by patch clamp assay. Type of data set: cell-based.
The nature of data set [17]: Ratio of drug level in kidney to plasma in mouse at 5 mg/kg, po administered as single dose […] by LC-MS/MS analysis. It is filed as ADME, organism-based. Set-up: dose 5 mg/kg, route oral.
Data set [18] can be described thus: Tmax in Sprague-Dawley rat at 200 mg/kg, po. It is filed as ADME, organism-based. On the set-up: dose 200 mg/kg, route oral. Conditions: in vivo.
Data set [19] can be described thus: Half life in rat at 10 mg/kg, po. Conditions: in vivo. It is filed as ADME, organism-based. Set-up: dose 10 mg/kg, route oral.
The nature of data set [20]: Oral bioavailability in Sprague-Dawley rat at 50 mg/kg. The settings on record: in vivo. It is filed as ADME, organism-based.

Each structure is given as a SMILES string.

Histamine H4 receptor, sequence (Q9H3N8 whole entry): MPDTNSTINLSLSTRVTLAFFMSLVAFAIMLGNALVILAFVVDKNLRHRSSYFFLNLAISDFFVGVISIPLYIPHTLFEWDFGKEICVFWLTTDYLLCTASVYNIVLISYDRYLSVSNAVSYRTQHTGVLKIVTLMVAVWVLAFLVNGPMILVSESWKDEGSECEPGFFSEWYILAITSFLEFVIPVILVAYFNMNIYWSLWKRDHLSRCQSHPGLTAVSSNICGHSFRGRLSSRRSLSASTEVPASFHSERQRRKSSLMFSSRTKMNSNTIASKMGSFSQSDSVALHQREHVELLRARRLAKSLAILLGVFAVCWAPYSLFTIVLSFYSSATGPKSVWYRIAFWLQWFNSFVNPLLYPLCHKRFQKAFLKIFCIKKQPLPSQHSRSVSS
Histamine H3 receptor, sequence (Q9Y5N1 whole entry): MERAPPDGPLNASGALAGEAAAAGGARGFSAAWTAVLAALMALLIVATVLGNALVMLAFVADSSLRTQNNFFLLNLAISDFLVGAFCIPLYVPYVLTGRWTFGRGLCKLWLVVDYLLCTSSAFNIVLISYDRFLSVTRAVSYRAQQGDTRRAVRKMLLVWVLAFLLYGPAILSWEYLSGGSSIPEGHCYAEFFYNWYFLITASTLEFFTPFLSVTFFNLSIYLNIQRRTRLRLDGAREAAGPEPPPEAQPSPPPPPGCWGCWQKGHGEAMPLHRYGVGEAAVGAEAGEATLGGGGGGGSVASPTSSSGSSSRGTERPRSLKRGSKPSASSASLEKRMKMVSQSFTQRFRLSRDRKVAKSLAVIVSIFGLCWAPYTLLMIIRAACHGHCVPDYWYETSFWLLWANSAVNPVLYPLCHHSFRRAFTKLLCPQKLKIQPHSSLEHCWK
Voltage-gated inwardly rectifying potassium channel KCNH2, sequence (Q12809 whole entry): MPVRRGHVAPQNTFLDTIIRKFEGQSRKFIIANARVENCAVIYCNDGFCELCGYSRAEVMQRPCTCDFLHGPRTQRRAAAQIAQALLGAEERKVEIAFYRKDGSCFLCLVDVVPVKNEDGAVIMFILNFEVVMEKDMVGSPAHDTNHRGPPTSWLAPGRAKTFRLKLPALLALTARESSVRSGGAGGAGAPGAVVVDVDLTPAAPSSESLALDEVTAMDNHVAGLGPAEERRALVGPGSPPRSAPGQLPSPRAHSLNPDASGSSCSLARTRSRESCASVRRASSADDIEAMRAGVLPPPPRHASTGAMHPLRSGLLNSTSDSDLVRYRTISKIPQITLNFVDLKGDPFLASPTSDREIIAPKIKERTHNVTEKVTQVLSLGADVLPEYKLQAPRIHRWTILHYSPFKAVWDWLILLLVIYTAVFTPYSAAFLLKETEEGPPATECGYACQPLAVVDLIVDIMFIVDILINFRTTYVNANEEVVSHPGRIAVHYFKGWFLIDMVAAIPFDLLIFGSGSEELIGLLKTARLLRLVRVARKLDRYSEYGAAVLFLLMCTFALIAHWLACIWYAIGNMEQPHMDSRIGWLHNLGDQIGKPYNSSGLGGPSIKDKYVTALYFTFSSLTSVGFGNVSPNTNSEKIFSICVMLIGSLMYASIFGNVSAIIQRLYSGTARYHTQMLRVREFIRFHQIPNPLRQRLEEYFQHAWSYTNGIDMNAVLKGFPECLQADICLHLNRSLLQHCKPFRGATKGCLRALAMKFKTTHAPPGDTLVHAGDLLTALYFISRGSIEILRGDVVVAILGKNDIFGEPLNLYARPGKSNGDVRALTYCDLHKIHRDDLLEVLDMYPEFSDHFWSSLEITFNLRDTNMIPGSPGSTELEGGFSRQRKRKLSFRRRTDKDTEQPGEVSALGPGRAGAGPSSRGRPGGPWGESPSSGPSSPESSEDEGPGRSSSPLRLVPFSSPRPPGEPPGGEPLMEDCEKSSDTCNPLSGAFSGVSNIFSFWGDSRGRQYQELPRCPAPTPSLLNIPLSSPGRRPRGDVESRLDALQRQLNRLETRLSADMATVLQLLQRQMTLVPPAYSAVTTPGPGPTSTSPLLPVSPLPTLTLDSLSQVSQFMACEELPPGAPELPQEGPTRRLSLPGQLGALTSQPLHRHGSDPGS

By bioavailability is commonly meant dose-corrected exposure relative to a reference, in per cent. What is called Ki is the dissociation constant of the complex between target and ligand, obtained from inhibition or displacement. The term AUC denotes the area under the concentration-time curve, a measure of exposure. A low value points to less exposure. The term Tmax denotes the time from dosing to the highest level. The fraction unbound is free concentration divided by total concentration. A higher fraction unbound goes with weak binding. The term half-life denotes how long it takes for the measured level to halve. The Kp is tissue or fluid exposure divided by exposure in the circulation. A word on the Cmax: it is the maximum level reached in the sampled fluid or tissue. Turning to `CC(C)c1cc(N2CC[C@@H](N)C2)nc(N)n1` [JNJ-39758979], the bioavailability is 53% in data set [1], 95% in data set [10], 75% in data set [14] and 38% in data set [20]. Further, the Ki on Histamine H3 receptor was 1040 nM; in data set [4], ≥ 10000 nM; at Histamine H4 receptor it was 12.5 nM. This compound had an exposure (AUC) in [2] of 184 µM·h. Also, in [3], the Papp A→B was 23 ×10⁻⁶ cm/s. Besides, the time of peak concentration (Tmax) worked out at 2 h in data set [5], 2 h in data set [11], 2 h in data set [13] and 8 h in data set [18]. This compound showed an unbound share (fraction unbound) in data set [6] of 0.76. Further, the half-life in data set [7] is 5.7 h; in data set [12], 6.8 h; in data set [15], 6.16 h; in [19], 7.5 h. Besides, the Kp in data set [8] and in data set [17] was 23.2 throughout. The same compound had a Cmax in data set [9] of 5.03 µM. Besides, the “inhibition (INH)” value in data set [16] is “Not Active”.
